Reference: ChEMBL document CHEMBL1681730, “17,20-lyase inhibitors. Part 4: design, synthesis and structure-activity relationships of naphthylmethylimidazole derivatives as novel 17,20-lyase inhibitors” (Bioorg Med Chem, 2011)

Experiments:
[1] = molecular target: Cytochrome P450 3A4 (Homo sapiens, UniProt P08684); assay: Inhibition of human CYP3A4; type: ADME
[2] = molecular target: T1, Cytochrome P450c11B3 (Rattus norvegicus, UniProt Q64546); assay: Inhibition of 11-hydroxylase activity in Sprague-Dawley rat adrenal gland; type: tissue-based
T1 sequence (Q64546 whole entry): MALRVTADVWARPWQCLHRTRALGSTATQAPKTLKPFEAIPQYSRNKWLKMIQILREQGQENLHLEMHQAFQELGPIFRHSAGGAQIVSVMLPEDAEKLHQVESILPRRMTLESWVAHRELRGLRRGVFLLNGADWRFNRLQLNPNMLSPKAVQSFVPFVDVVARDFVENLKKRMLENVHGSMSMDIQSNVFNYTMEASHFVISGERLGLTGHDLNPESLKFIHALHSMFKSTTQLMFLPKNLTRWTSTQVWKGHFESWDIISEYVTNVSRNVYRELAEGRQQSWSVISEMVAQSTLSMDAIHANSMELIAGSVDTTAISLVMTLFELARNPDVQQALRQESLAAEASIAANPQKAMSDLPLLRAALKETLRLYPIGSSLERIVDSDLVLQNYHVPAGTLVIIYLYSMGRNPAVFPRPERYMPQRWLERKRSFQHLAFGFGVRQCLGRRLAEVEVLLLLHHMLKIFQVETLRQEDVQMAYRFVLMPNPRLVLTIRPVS
Outline: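 Mitochondrial fraction from SD rat adrenal glands, 4 µg protein, in 200 mM mannitol, 4.5 mM HEPES, 2.3 mM K phosphate pH 7.4, 0.1 mM EDTA, 0.03% BSA, 4.5 mM NADPH, 11 mM CaCl2. Substrate 10 nM [1,2-3H]-11-deoxycortisol. Test compound 1–1000 nM, diluted in DMF. Incubated 30 min at 37 °C, stopped with ethyl acetate. Final concentrations.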

[3] = molecular target: T2, Cytochrome P450 2C8 (Homo sapiens, UniProt P10632); assay: Inhibition of human CYP2C8; type: ADME
T2 sequence (P10632 whole entry): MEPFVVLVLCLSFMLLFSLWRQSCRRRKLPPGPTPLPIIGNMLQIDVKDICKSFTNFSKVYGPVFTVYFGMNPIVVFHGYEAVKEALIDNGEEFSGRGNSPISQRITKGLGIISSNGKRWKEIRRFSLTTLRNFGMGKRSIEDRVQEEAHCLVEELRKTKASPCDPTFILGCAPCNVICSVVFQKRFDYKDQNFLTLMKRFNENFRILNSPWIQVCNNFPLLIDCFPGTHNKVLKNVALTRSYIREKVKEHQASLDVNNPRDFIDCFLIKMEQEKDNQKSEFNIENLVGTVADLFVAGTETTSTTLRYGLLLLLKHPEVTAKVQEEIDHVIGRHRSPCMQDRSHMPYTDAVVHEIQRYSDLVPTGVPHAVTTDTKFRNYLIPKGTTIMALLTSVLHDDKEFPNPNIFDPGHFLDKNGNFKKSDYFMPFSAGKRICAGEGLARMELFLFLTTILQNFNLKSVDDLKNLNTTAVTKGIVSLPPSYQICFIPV
Outline: (§1)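 Microsomes from human B-lymphoblastoid cells expressing one CYP isoform, with inhibitor at 3, 10 and 30 µmol/L. Buffer 80 mmol/L phosphate pH 7.4 (Tris-HCl pH 7.4 for CYP2C9) with 10 mmol/L MgCl2 and a NADPH-regenerating system. Inhibitor and substrate preincubated 5 min at 37 °C, then microsomes added to start. Marker reactions: tolbutamide hydroxylation (CYP2C8, CYP2C9), bufuralol 1'-hydroxylation (CYP2D6). Control was methanol alone.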

[4] = Cmax in Crl:CD(SD)IGS rat at 10 mg/kg, po by HPLC analysis; type: ADME, organism-based; parameters: dose 10 mg/kg, route oral; details: in vivo
Outline: (§2)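 Non-fasted male Crl:CD(SD)IGS rats, 8 weeks old, n = 3. Dosed 1 mg/kg iv or 10 mg/kg po. Plasma sampled at 5 (iv only), 10 (iv only), 15, 30 min and 1, 2, 4, 8, 24 h. Plasma deproteinized with acetonitrile, supernatant dried under N2, taken up in mobile phase and analysed by HPLC on an ODS column. […] Mean ± SD.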

[5] = molecular target: T3, Steroid 17-alpha-hydroxylase/17,20 lyase (Rattus norvegicus, UniProt P11715); assay: Inhibition of 17,20 lyase activity in Sprague-Dawley rat testicular microsomes; parameters: species or system Testis
T3 sequence (P11715 whole entry): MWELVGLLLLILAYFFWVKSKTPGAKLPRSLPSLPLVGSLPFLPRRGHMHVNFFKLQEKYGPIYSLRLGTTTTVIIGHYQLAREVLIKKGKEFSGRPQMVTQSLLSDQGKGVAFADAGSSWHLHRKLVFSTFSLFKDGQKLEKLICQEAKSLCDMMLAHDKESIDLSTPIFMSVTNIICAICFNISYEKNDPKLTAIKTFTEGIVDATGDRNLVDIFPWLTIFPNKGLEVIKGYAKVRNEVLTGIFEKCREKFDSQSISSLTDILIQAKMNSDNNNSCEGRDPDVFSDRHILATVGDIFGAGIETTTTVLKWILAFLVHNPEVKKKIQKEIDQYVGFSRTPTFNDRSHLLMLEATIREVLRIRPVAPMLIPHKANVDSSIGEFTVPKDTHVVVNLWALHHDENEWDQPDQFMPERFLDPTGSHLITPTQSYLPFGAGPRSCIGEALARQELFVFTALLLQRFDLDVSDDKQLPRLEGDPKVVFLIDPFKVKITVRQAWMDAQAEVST
Outline: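 Testicular microsomes from 13-week-old male SD rats (7 µg protein) in 75 mM phosphate buffer, pH 7.4, with 10 nM [1,2-3H]-17α-hydroxyprogesterone, 5 mM NADPH, and 1–1000 nM test compound (all final). Compounds were diluted in DMF and then in water. Incubation ran 15 min at 37 °C and was stopped with ethyl acetate. IC50 is the concentration that halves product formation.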

[6] = Tmax in Crl:CD(SD)IGS rat at 10 mg/kg, po by HPLC analysis; type: ADME, organism-based; parameters: dose 10 mg/kg, route oral; details: in vivo; outline: as §2
[7] = AUC (0 to 24 hrs) in Crl:CD(SD)IGS rat at 1 mg/kg, iv by HPLC analysis; type: ADME, organism-based; parameters: time < 24 hr, dose 1 mg/kg, route intravenous; details: plasma
Outline: (§3)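 Male non-fasted 8-week-old rats, n = 3; 1 mg/kg IV or 10 mg/kg oral. Plasma sampled at 5, 10, 15, 30 min and 1, 2, 4, 8, 24 h after IV dosing, or at 15, 30 min and 1, 2, 4, 8, 24 h after oral dosing. Plasma deproteinized with acetonitrile, dried under N₂, taken up in mobile phase, and analysed by reverse-phase HPLC on an ODS column.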

[8] = molecular target: Cytochrome P450 2C9 (Homo sapiens, UniProt P11712); assay: Inhibition of human CYP2C9; type: ADME; outline: as §1
Chain of Cytochrome P450 2C9 (P11712 whole entry): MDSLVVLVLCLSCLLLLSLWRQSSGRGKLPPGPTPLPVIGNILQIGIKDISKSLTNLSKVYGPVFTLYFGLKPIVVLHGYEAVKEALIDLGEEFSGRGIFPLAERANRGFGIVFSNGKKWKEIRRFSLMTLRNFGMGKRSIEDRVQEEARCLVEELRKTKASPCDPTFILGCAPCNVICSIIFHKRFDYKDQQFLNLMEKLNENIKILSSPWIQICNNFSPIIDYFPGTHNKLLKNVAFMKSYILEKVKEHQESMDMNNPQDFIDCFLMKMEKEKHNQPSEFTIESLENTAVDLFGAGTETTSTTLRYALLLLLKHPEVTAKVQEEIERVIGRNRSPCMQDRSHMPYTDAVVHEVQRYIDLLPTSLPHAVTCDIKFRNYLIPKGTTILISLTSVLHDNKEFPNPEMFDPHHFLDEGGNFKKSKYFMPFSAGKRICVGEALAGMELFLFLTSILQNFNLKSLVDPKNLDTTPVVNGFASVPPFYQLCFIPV

[9] = molecular target: T4, Steroid 17-alpha-hydroxylase/17,20 lyase (Homo sapiens, UniProt P05093); assay: Inhibition of 17,20 lyase activity in human
T4 sequence (P05093 whole entry): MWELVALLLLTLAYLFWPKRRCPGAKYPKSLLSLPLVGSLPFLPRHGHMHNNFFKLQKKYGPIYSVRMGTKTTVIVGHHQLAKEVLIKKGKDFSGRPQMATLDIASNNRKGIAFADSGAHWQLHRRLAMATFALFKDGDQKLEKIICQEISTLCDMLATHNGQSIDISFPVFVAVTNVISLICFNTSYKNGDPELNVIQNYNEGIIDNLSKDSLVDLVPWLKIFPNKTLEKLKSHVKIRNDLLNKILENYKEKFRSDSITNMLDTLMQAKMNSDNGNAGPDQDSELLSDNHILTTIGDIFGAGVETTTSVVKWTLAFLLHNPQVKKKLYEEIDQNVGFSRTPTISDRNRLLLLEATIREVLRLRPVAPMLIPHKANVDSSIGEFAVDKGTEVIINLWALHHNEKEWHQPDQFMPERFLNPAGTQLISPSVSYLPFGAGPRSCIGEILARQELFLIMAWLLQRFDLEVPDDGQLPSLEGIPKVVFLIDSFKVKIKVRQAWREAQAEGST
Outline: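 Recombinant P450c17 (0.5 pmol) with cytochrome b5 (0.5 pmol) and NADPH-P450 reductase (20.8 ng) in 75 mM phosphate pH 7.4 with 1 mM MgCl2. Substrate 10 nM [1,2-3H]-17α-hydroxypregnenolone, 5 mM NADPH, compound 1–1000 nM. Incubated 15 min at 37 °C, ethyl acetate extraction, DHEA separated from substrate by silica TLC (cyclohexane–ethyl acetate 3:2). IC50 taken as 50% reduction in product.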

[10] = AUC (0 to 24 hrs) in Crl:CD(SD)IGS rat at 10 mg/kg, po by HPLC analysis; type: ADME, organism-based; parameters: time < 24 hr, dose 10 mg/kg, route oral; details: plasma; outline: as §3
[11] = molecular target: Cytochrome P450 2D6 (Homo sapiens, UniProt P10635); assay: Inhibition of human CYP2D6; type: ADME; outline: as §1
Chain of Cytochrome P450 2D6 (P10635 whole entry): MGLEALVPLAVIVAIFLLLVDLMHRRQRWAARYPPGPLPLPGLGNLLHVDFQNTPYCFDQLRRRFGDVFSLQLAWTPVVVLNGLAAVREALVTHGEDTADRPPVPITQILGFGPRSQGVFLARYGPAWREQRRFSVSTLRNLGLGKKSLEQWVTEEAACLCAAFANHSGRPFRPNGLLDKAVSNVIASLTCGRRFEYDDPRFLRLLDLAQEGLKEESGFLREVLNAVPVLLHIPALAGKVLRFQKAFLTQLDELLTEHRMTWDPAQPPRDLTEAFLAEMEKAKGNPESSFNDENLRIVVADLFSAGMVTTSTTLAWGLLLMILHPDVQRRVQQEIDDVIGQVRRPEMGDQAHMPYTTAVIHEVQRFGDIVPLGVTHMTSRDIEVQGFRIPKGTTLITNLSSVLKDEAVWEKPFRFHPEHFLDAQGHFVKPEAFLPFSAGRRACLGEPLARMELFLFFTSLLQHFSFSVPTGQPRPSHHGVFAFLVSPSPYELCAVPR

[12] = Oral bioavailability in Crl:CD(SD)IGS rat at 10 mg/kg by HPLC analysis; type: ADME, organism-based; details: in vivo; outline: as §2

Chain of Cytochrome P450 3A4 (P08684 whole entry): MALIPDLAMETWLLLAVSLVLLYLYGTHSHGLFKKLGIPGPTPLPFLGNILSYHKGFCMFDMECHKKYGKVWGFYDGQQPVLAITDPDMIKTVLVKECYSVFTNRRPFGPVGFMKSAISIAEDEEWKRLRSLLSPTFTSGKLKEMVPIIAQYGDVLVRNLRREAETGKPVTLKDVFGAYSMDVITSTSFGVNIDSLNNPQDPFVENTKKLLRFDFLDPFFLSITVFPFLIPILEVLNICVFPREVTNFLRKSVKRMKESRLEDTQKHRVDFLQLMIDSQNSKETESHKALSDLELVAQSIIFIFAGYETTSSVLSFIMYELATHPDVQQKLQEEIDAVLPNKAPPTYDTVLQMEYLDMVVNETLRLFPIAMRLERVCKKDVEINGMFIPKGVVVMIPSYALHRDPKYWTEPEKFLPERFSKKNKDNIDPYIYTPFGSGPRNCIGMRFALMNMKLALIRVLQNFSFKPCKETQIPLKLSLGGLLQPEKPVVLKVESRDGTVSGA

In the case of `CC(C)[C@](O)(c1ccc2c3c(ccc2c1)C(=O)N(C)C3)c1cnc[nH]1`, the IC50 [1] is reported as greater than 10 µM, the IC50 [2] is reported as greater than 1 µM and the IC50 [3] is reported as 28 µM. The Cmax [4] was 2940 ng/mL, the IC50 [5] was less than 0.01 µM and the Tmax [6] was 25.2 min. For the same molecule, the AUC(0-t) at 24 h [7] was 573 ng·h/mL, the IC50 [8] was less than 3 µM and the IC50 [9] was 0.019 µM. It also gave an AUC(0-t) at 24 h [10] of 7320 ng·h/mL, an IC50 [11] greater than 30 µM and a bioavailability [12] of 128%.
